Reference: BindingDB's records for doi:10.1021/jm00069a013 (University of North Carolina, 1993)
Counter-ions that a name gives are not always drawn.

Tests used:
[1] = Binding affinity against sigma receptor from guinea pig brain (minus cerebellum) homogenates, using [3H]ditolylguanidine (DTG) as radioligand.
Outline: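 Competition binding with whole guinea pig brain (minus cerebellum) homogenates in 10 mM Tris-HCl without added cations. Nonspecific binding was defined by 10 μM haloperidol. Concentrations were tested in duplicate, with three replications. IC50 values came from curve fitting.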

[2] = Binding affinity against sigma receptor from guinea pig brain (minus cerebellum) homogenates, using the novel [3H]-(+/-)-4 as radioligand

Row | IC50 [2] [nM] | SMILES | IC50 [1] [nM]
1 | 2760 | CN(C)[C@H]1CCc2ccccc2[C@H]1c1ccccc1 [Dimethyl-(1-phenyl-1,2,3,4-tetrahydro-naphthalen-2-yl)-amine] | 3340
2 | 4.5 | CCN(CC)C1Cc2ccccc2C(c2ccccc2)C1 (trans isomer) | 207

The remaining lines, values behind:

Row | SMILES | IC50 [2] [nM] | IC50 [1] [nM]
3 | C=CCNC1Cc2ccccc2C(c2ccccc2)C1 (stereo not drawn) [trans-Allyl-(4-phenyl-1,2,3,4-tetrahydro-naphthalen-2-yl)-amine; hydrochloride] | 117 | –
4 | CN(C)C1Cc2ccccc2C(c2ccccc2)C1 (stereo not drawn) [cis-Dimethyl-(4-phenyl-1,2,3,4-tetrahydro-naphthalen-2-yl)-amine; hydrochloride] | – | 960
5 | C=CCN(C)C1Cc2ccccc2C(c2ccccc2)C1 (stereo not drawn) [trans-Allyl-methyl-(4-phenyl-1,2,3,4-tetrahydro-naphthalen-2-yl)-amine; hydrochloride] | – | 1550
6 | C=CCN(CC=C)C1Cc2ccccc2C(c2ccccc2)C1 (stereo not drawn) [trans-Diallyl-(4-phenyl-1,2,3,4-tetrahydro-naphthalen-2-yl)-amine; hydrochloride] | 27 | 538
7 | NC1Cc2ccccc2C(c2ccccc2)C1 (stereo not drawn) [trans-4-Phenyl-1,2,3,4-tetrahydro-naphthalen-2-ylamine; hydrochloride] | – | > 10000
